The subject of test [1] is LS174T. The experiment in a line: The compound was evaluated for Activation Factor. Type of test: functional, Homo sapiens.
For test [2], the system named is LS174T. The experiment in a line: Tested for the cytotoxicity in LS174T cells after activation by enzyme nitroreductase/NADH. To be noted: Homo sapiens. It is filed as functional, cell-based. The gist of the method:
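Human adenocarcinoma LS174T cells were seeded at 2000 cells/well and exposed to a range of prodrug concentrations together with nitroreductase and NADH cofactor for 1 h. Cells were washed and grown for 3 days. IC50 is the prodrug dose giving 50% growth inhibition versus drug-free controls.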

Test [3] deals with LS174T. Briefly: Tested for the cytotoxicity in LS174T cells before activation by enzyme nitroreductase/NADH. Type of test: functional, cell-based. As to conditions: Homo sapiens. An outline of the steps: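 LS174T adenocarcinoma cells were seeded at 2000 cells/well and treated with various prodrug concentrations for 1 h without enzyme. They were washed and incubated for 3 days. IC50 is the dose inhibiting growth by 50% relative to drug-free controls.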

Test [4] deals with LS174T. Briefly: Parent […] tested for the cytotoxicity in LS174T cells. Type of test: functional, cell-based. To be noted: Homo sapiens.
Test [5] relates to LS174T. The experiment in a line: Tested for the cytotoxicity in LS174T cells; 0.001-0.01. As to conditions: Homo sapiens. It is filed as functional, cell-based.

A word on the IC50: it is the concentration at which inhibition is half-maximal. As for `COc1cc2c(cc1OCc1ccccc1)N(C(=O)OCc1ccc([N+](=O)[O-])cc1)[C@@H](O)[C@@H]1CCCN1C2=O`, in the test on LS174T [1], the “Activation Factor” value was over 100. The IC50 was 5 µM in the test on LS174T [2], over 500 µM in the test on LS174T [3] and 0.008 µM with LS174T [4].

As for `C/C=C1/C[C@H]2[C@H](O)N(C(=O)OCc3ccc([N+](=O)[O-])cc3)c3cc(OCc4ccccc4)c(OC)cc3C(=O)N2C1`, in the test on LS174T [1], the “Activation Factor” value is listed as 13.5. In addition, the values for the IC50 with LS174T [2], with LS174T [3] and in the test on LS174T [4] were 6.4 µM, 86.2 µM and 0.001 µM, respectively.

Turning to `COc1cc2c(cc1OCCCOc1cc3c(cc1OC)C(=O)N1CCC[C@H]1[C@H](O)N3C(=O)OCc1ccc([N+](=O)[O-])cc1)N(C(=O)OCc1ccc([N+](=O)[O-])cc1)[C@@H](O)[C@@H]1CCCN1C2=O`, the “Activation Factor” value in the test on LS174T [1] turned out to be 15.7. The IC50 was 13.7 µM in the test with LS174T [2], 215 µM in the test on LS174T [3] and 0.0005 µM with LS174T [4].

`C/C=C1/C[C@H]2C=Nc3cc(OCc4ccccc4)c(OC)cc3C(=O)N2C1` showed a half-inhibitory concentration (IC50) in the test with LS174T [5] of 0.01 µM.

Values taken from ChEMBL document CHEMBL1133066, “Design and synthesis of novel pyrrolobenzodiazepine (PBD) prodrugs for ADEPT and GDEPT” (Bioorg Med Chem Lett, 2000).
